Source: ChEMBL document CHEMBL1143169, “Highly water-soluble prodrugs of anthelmintic benzimidazole carbamates: synthesis, pharmacodynamics, and pharmacokinetics” (J Med Chem, 2008)
One block for each molecule: values may come before it. Calls of active or inactive are those of the source. The rule behind the calls is not given here.

What was measured:
[1] = Aqueous solubility at pH 7.4; format: physicochemical
[2] = Aqueous stability of the compound; format: physicochemical; details: buffer
Procedure, shortened: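 The compound was dissolved in water at 50 mM and held at pH 5 and at pH 9 for 8 h at room temperature. Remaining intact compound was measured by UV-HPLC.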

Oesophagostomum dentatum [3] = test: Anthelmintic activity against Oesophagostomum dentatum infected pig assessed as worm burden reduction; format: functional
Oesophagostomum dentatum [4] = test: Anthelmintic activity against Oesophagostomum dentatum infected pig assessed as reduction in fecal egg shedding; format: functional
Sus scrofa [5] = test: AUC in pig at 5.0 mg/kg, po assessed as fenbendazole sulfone level; format: ADME, organism-based, Plasma; set-up: dose 5 mg/kg, route oral; details: in vivo
Procedure, shortened: (§1)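 Swine received a single oral dose of 5.0 mg/kg, given as an aqueous solution or suspension. Plasma levels of fenbendazole, fenbendazole sulfoxide and fenbendazole sulfone were measured over time. Cmax, Tmax and AUC were derived for each analyte.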

[6] = Cmax in pig at 5.0 mg/kg, po; format: ADME, organism-based, Sus scrofa; set-up: dose 5 mg/kg, route oral; details: in vivo; procedure, shortened: as §1
[7] = AUC in pig at 5.0 mg/kg, po; format: ADME, organism-based, Sus scrofa; set-up: dose 5 mg/kg, route oral; details: plasma; procedure, shortened: as §1
Sus scrofa [8] = test: Tmax in pig at 5.0 mg/kg, po assessed as fenbendazole sulfoxide level; format: ADME, organism-based; set-up: dose 5 mg/kg, route oral; details: in vivo; procedure, shortened: as §1
Sus scrofa [9] = test: Tmax in pig at 5.0 mg/kg, po assessed as fenbendazole sulfone level; format: ADME, organism-based; set-up: dose 5 mg/kg, route oral; details: in vivo; procedure, shortened: as §1
Sus scrofa [10] = test: Cmax in pig at 5.0 mg/kg, po assessed as fenbendazole sulfone level; format: ADME, organism-based; set-up: dose 5 mg/kg, route oral; details: in vivo; procedure, shortened: as §1
Sus scrofa [11] = test: AUC in pig at 5.0 mg/kg, po assessed as fenbendazole sulfoxide level; format: ADME, organism-based, Plasma; set-up: dose 5 mg/kg, route oral; details: in vivo; procedure, shortened: as §1
Sus scrofa [12] = test: Cmax in pig at 5.0 mg/kg, po assessed as fenbendazole sulfoxide level; format: ADME, organism-based; set-up: dose 5 mg/kg, route oral; details: in vivo; procedure, shortened: as §1
[13] = Tmax in pig at 5.0 mg/kg, po; format: ADME, organism-based, Sus scrofa; set-up: dose 5 mg/kg, route oral; details: in vivo; procedure, shortened: as §1
Sus scrofa [14] = test: (§2) AUC in pig at 6.8 mg/kg, po assessed as sodium (2-(methoxycarbonyl)-5-(phenylsulphonyl)-1H-benzo[d]imidazol-1-yl)methyl phosphate level; format: ADME, organism-based, Plasma; set-up: dose 6.8 mg/kg, route oral; details: in vivo
Sus scrofa [15] = test: Cmax in pig at 6.8 mg/kg, po; details: in vivo
Sus scrofa [16] = test: (§3) Tmax in pig at 6.8 mg/kg, po assessed as sodium (2-(methoxycarbonyl)-5-(phenylsulphonyl)-1H-benzo[d]imidazol-1-yl)methyl phosphate level; format: ADME, organism-based; set-up: dose 6.8 mg/kg, route oral; details: in vivo
Sus scrofa [17] = test: as §3; format: ADME, organism-based; set-up: dose 6.8 mg/kg, route oral; details: in vivo; remark: listed apart in the source
Sus scrofa [18] = test: Cmax in pig at 6.8 mg/kg, po assessed as sodium (2-(methoxycarbonyl)-5-(phenylsulphonyl)-1H-benzo[d]imidazol-1-yl)methyl phosphate; format: ADME, organism-based; set-up: dose 6.8 mg/kg, route oral; details: in vivo
Sus scrofa [19] = test: as §2; format: ADME, organism-based, Plasma; set-up: dose 6.8 mg/kg, route oral; details: in vivo; remark: listed apart in the source

Structure (SMILES): CCCSc1ccc2c(c1)nc(NC(=O)OC)n2COP(=O)([O-])O.[Na+]
solubility [1]: > 50 mM | Stability [2]: > 8 h

Structure (SMILES): CCCCc1ccc2c(c1)nc(NC(=O)OC)n2COP(=O)([O-])O.[Na+]
solubility [1]: > 50 mM | Stability [2]: > 8 h

Structure (SMILES): COC(=O)Nc1nc2cc(Sc3ccccc3)ccc2[nH]1
Activity (Oesophagostomum dentatum [3]): Active | Activity (Oesophagostomum dentatum [4]): Active

Structure (SMILES): COC(=O)Nc1nc2ccc(Sc3ccccc3)cc2[nH]1 [FENBENDAZOLE]
AUC (Sus scrofa [5]): 12730 ng·h/mL | Cmax [6]: 50 ng/mL | AUC [7]: 310 ng·h/mL | Tmax (Sus scrofa [8]): 17 h | Tmax (Sus scrofa [9]): 34 h | Cmax (Sus scrofa [10]): 380 ng/mL | AUC (Sus scrofa [11]): 35000 ng·h/mL | Cmax (Sus scrofa [12]): 1090 ng/mL | Tmax [13]: 5.4 h

Second part, led by results:

solubility [1]: > 50 mM | Stability [2]: > 8 h
Structure (SMILES): COC(=O)Nc1nc2cc([S+]([O-])c3ccccc3)ccc2n1COP(=O)([O-])O.[Na+] (stereo unspecified)

solubility [1]: > 50 mM | Stability [2]: > 8 h
Structure (SMILES): COC(=O)Nc1nc2cc(C(=O)c3ccccc3)ccc2n1COP(=O)([O-])O.[Na+]

AUC (Sus scrofa [14]): 31150 ng·h/mL | Cmax (Sus scrofa [15]): 1410 ng/mL | solubility [1]: 130 mM | Tmax (Sus scrofa [16]): 36 h | Tmax (Sus scrofa [17]): 15 h | Cmax (Sus scrofa [18]): 780 ng/mL | AUC (Sus scrofa [19]): 58770 ng·h/mL | Stability [2]: > 8 h
Structure (SMILES): COC(=O)Nc1nc2cc(Sc3ccccc3)ccc2n1COP(=O)([O-])O.[Na+]
Activity (Oesophagostomum dentatum [3]): Active | Activity (Oesophagostomum dentatum [4]): Active

solubility [1]: > 50 mM | Stability [2]: > 8 h
Structure (SMILES): COC(=O)Nc1nc2cc(C(=O)c3ccc(F)cc3)ccc2n1COP(=O)([O-])O.[Na+]
